A selection: hits, their analogues and other compounds. The true share with any hit is near 3.5%.
MrgX1 agonist = agonists of human MrgX1 receptor, primary screen, HEK293 cells, Fluo-4 calcium flux; B-score at 10 µM; Mas-related G-protein coupled receptor member X1 (Homo sapiens), Q96LB2; AID 588627, 2011; Fluo-4 calcium fluorescence, agonist mode; active compounds read high; 0.44% of 310,000 active;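 active = calcium response B-score plate-corrected fluorescence ratio at least 3 library SD, with starting fluorescence B-score inside 5 SD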
Target sequence (Q96LB2 whole entry, looked up): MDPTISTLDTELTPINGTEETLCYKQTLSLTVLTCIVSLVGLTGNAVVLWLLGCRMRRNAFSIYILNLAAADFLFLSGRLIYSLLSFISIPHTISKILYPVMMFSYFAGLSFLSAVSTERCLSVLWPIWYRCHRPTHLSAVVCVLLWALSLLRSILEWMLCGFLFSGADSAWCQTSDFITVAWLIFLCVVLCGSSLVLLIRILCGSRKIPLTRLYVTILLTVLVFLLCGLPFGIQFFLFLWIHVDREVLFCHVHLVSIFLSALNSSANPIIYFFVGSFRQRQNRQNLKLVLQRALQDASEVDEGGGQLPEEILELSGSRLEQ
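Assay system: stable human MrgX1 HEK293 cell line. Quantity: 15,000 cells per well. Schedule: cells plated overnight, dye loaded 0.5 h 37 °C, 0.5 h room temperature. Detection: Fluo-4 NW calcium-flux fluorescence, kinetic read. Read-out basis: peak-minus-minimum fluorescence over baseline, converted to B scores. Control set: positive and negative control wells on each plate.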
MrgX1 allo act = positive allosteric modulators of MrgX1, primary screen, HEK293 cells, Fluo-4 calcium flux | B-score at 10 µM | Mas-related G-protein coupled receptor member X1 (Homo sapiens), Q96LB2 | 0.63% of 310,000 active | AID 588675, 2011 | FDSS; active compounds read high;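 active = plate-corrected calcium response at least 3 library SD above typical, normal starting fluorescence, not activating the receptor alone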;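 also: compound read alongside a low EC10 to EC30 dose of BAM8-22 agonist; peak minus trough fluorescence over baseline measured at the second addition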
RGS4 pot = RGS4 potentiators or activators, primary screen, cell-based, HEK293 M3R inducible RGS4, calcium flux; carbachol calcium flux Fluo4; active compounds read low; B-score at 10 µM; AID 463111, 2010; 0.92% of 310,000 active;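 active = B-score of the integrated calcium signal more than 4 SD below the library mean, with starting fluorescence not abnormally high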;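 also: negative B-score means reduced calcium response which marks RGS4 activation or potentiation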
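Assay system: Inducible-RGS4 HEK293 cells carrying M3 receptor | Schedule: Compound preincubation 20 min at room temperature before agonist | Signal: Kinetic calcium fluorescence imaging with Fluo4-AM dye, 2 µM | Read-out basis: B score from integrated fluorescence ratio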
RGS4 inh = RGS4 inhibitors, primary screen, cell-based, HEK293 M3R inducible RGS4, calcium flux; Regulator of G-protein signaling 4 (Homo sapiens), P49798; Fluo-4 calcium flux; active compounds read high; triggered by carbachol at its EC20; B-score at 10 µM; 0.45% of 310,000 active;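 active = B-score, a plate-corrected calcium signal, over three deviations above library mean, with baseline fluorescence within five deviations of library mean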;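 also: RGS4 expression induced by doxycycline in cells with stable M3 receptor; B-score is computed from the integrated fluorescence ratio over baseline after carbachol; higher B-score means a larger calcium signal and so more RGS4 inhibition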
Target sequence (P49798 whole entry, looked up): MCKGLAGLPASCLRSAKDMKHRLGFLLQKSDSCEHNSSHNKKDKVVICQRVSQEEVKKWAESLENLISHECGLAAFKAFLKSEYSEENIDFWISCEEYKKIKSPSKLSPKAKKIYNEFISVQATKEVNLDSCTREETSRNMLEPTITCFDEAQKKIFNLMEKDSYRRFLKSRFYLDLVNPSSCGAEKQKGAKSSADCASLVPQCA
MrgX1 antagonist = antagonists of human MrgX1 receptor, primary screen, HEK293 cells, Fluo-4 calcium flux. Mas-related G-protein coupled receptor member X1 (Homo sapiens), Q96LB2. BAM8-22 antagonism; active compounds read low. B-score at 10 µM. 1.3% of 310,000 active. AID 588676, 2011;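 active = calcium-response B-score plate-corrected more than 3 library SD below zero, starting fluorescence within 5 deviations, no agonist response on first addition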;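 also: peak minus trough fluorescence over baseline after final BAM8-22 challenge near maximal dose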
MrgX1 PAM conf = MrgX1 positive allosteric modulators, duplicate retest, confirmation, HEK293 cells, Fluo-4 calcium flux; shares compounds with MrgX1 allo act; Fluo-4 calcium fluorescence, FDSS; activation (ratio percentage), % at 10 µM; 13% of 1,200 active; AID 602413, 2012;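 active = ratio at least 3 SD above the weak peptide control, stable starting fluorescence, no direct agonism earlier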;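 also: compound followed by low BAM8-22 agonist challenge near EC20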
HEK293 Ca flux = nonspecific calcium signal in parental HEK293, confirmation, counter-screen for MrgX1 antagonist project, parental HEK293 cells, Fluo-4 calcium flux. fluorescence ratio F(max-min)/F0 at 10 µM. 2% of 4,000 active. Fluo-4 calcium fluorescence, FDSS. shares compounds with MrgX1 antagonist;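 active = duplicate-averaged calcium fluorescence ratio at least three times the standard deviation of buffer wells, a nonspecific response in parental cells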
HEK293 Ca counter = calcium response in parental HEK293 cells, primary screen, counter-screen for MrgX1 allosteric activator project, cell-based, Fluo-4 calcium flux, duplicate; Fluo-4 fluorescence ratio; active compounds read high; AID 624114, 2012; 0.4% of 4,000 active; fluorescence ratio F(max-min)/F0 at 10 µM; shares compounds with MrgX1 antagonist;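 active = calcium fluorescence ratio, averaged over duplicates, at least 3 SD of the buffer-well ratio, meaning a nonspecific response in receptor-free cells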;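 also: untransfected parental HEK293 lacking MrgX1 used as counterscreen for MrgX1 allosteric activators; fluorescence change taken during the second addition on a kinetic imager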
HEK293 Ca cntr2 = calcium response in parental HEK293 cells, primary screen, counter-screen for MrgX1 agonist project, cell-based, Fluo-4 calcium flux, duplicate, agonist mode | shares compounds with MrgX1 antagonist | Fluo-4 calcium fluorescence (FDSS); active compounds read high | fluorescence ratio F(max-min)/F0 at 10 µM | 8.7% of 4,000 active | AID 624115, 2012;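 active = calcium fluorescence ratio at least three times the spread of buffer wells, meaning a non-specific response in parental cells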
Active calls of the source: *; i = inactive; · = no result given.

SMILES	MrgX1 agonist	MrgX1 allo act	RGS4 pot	RGS4 inh	MrgX1 antagonist	MrgX1 PAM conf	HEK293 Ca flux	HEK293 Ca counter	HEK293 Ca cntr2
Cc1cccc(NC(=O)CSCC(=O)Nc2cccc(S(=O)(=O)N3CCCCCC3)c2)c1	i	i	i	i	i	·	·	·	·
COCCN1C(=O)/C(=C/c2ccc(N3CCCC3)cc2C)SC1=S	i	19*	i	i	i	i	0.13*	i	48*
CN(CC(=O)Nc1cccc(F)c1)C(=O)c1cc(-c2ccccc2)nc2ccccc12	i	i	i	i	i	·	·	·	·
O=[N+]([O-])c1ccccc1N/N=C/c1c[nH]c2ccccc12	i	i	i	i	i	·	·	·	·
CCc1ccc2nc3sc(C(=O)O)cc3cc2c1	i	i	i	i	i	·	·	·	·
O=C(CC1S/C(=N/N=C2CCCCCC2)NC1=O)Nc1ccccc1C(F)(F)F (configuration not stated)	i	i	i	i	i	·	·	·	·
O=C(NC(=S)Nc1ccc(F)c(Cl)c1)C1CC1	i	i	i	i	i	·	·	·	·
CNC(=O)CCC(=O)Nc1ccc(C)cc1	i	i	i	i	i	·	·	·	·
COc1cc([N+](=O)[O-])ccc1NC(=O)COC(=O)C=C(C)C	i	i	i	i	i	·	·	·	·
O=C(/C=C/c1ccccc1)C1=C(O)C(=O)N(CCO)C1c1ccccc1[N+](=O)[O-] (configuration not stated)	i	i	i	i	i	·	·	·	·
COc1ccc(NC(=O)CC2C(=O)N(C)C(=S)N2CCc2ccccc2F)cc1 (configuration not stated)	i	i	i	i	i	·	·	·	·
COc1cccc(OC)c1C(=O)Nc1cccc(-c2nc3ccccc3[nH]2)c1	i	7.1*	i	i	i	i	i	i	i
COc1ccc2c(c1)Cc1sc(NC(C)=O)nc1-2	i	i	i	i	i	·	·	·	·
CCOC(=O)C1CCN(Cc2cccc(Oc3ccc(Cl)cc3)c2)CC1	i	i	i	i	i	·	·	·	·
COc1ccc(C(=O)NC2CCc3ccccc32)cc1OC1CCN(C(C)C)CC1 (configuration not stated)	i	i	i	i	i	·	·	·	·
CCCCc1cc(=O)oc2cc(OC(C)C(=O)NCc3ccccn3)c(Cl)cc12 (configuration not stated)	i	13*	i	i	i	i	i	i	i
Cc1ccc(Cl)cc1NC(=O)CC1NCCNC1=O (configuration not stated)	i	i	i	i	i	·	·	·	·
c1ccc(-c2cc3c(N4CCCCC4)ncnc3s2)cc1	i	8.9*	i	i	i	i	i	i	i
O=C(CCl)Nc1cccc(S(=O)(=O)NC2=NCCC2)c1	i	7.9*	i	i	i	i	i	i	i
COc1cc(C2NC(C(=O)O)Cc3c2[nH]c2ccccc32)cc(OC)c1OC (configuration not stated)	i	i	i	i	i	·	·	·	·
CCN(CC)C(=O)Oc1ccnc2cc(Cl)ccc12	i	7.4*	i	i	i	i	i	i	i
Cc1cccn2c(=O)nc(SCC(=O)N3CCN(c4ccccc4)CC3)nc12	i	i	i	i	i	·	·	·	·
CN(C)c1ccc(C=C2C(=O)OC(C)(C)OC2=O)cc1	i	i	i	i	i	·	·	·	·
Cc1cccc(N=C2NC(=O)/C(=C3/C(=O)N(C)c4ccccc43)S2)c1C	i	7.3*	i	i	i	i	i	i	i
O=C(CCc1nnc(Cc2c[nH]c3ccccc23)o1)NC1CCCC1	i	16*	i	i	i	i	i	i	i
SMILES	MrgX1 agonist	MrgX1 allo act	RGS4 pot	RGS4 inh	MrgX1 antagonist	MrgX1 PAM conf	HEK293 Ca flux	HEK293 Ca counter	HEK293 Ca cntr2
COC(=O)c1sc(NC(=S)NC(=O)c2ccccc2C)nc1C	i	7.3*	i	i	i	i	i	i	56*
O=C(c1ccccc1)c1nc[nH]c1C(=O)Nc1ccccc1	i	9.9*	i	i	i	i	i	i	i
COc1ccc(N2CC(C(=O)N[C@@H](C)C(=O)NCCc3ccccc3)CC2=O)cc1 (some centres not stated)	i	i	i	i	i	·	·	·	·
CC(C)c1nc2sc(C(=O)O)c(N)c2c2c1CCCC2	i	i	i	i	i	·	·	·	·
O=C(COC(=O)[C@H](Cc1ccccc1)N1C(=O)c2ccccc2C1=O)Nc1ccc2c(c1)OCO2	i	i	i	i	i	·	·	·	·
c1ccc(Sc2ncnc3c2oc2ccccc23)cc1	i	12*	i	i	i	22%*	i	i	i
C#CCOC(=O)Nc1cccn(Cc2c(Cl)cccc2Cl)c1=O	i	i	i	i	i	·	·	·	·
N#CCCN(Cc1cccs1)C(=O)Nc1ccccc1	i	i	i	i	i	·	·	·	·
C=C[C@@]1(C)CC(=O)[C@]2(O)[C@@]3(C)[C@@H](O)CCC(C)(C)[C@@H]3[C@H](OC(C)=O)[C@H](O)[C@@]2(C)O1	i	7.7*	i	i	i	i	i	i	i
O=C(Nc1ccccc1N1CCOCC1)c1cccc(NS(=O)(=O)c2ccc(F)c(F)c2)c1	i	11*	i	i	i	i	i	i	i
O=C(Cn1cc2c(n1)CCCC2)Nc1ccccc1Br	i	22*	i	i	i	i	i	i	i
